The text below walks through data of publication PMC7340475 (Drug Design, Development and Therapy, 2020).

Where two headings read alike, the source gives them in different places.

Assay [1] concerns the target T1, α2C-AR (Homo sapiens, UniProt P18825).
T1 sequence (P18825 1-462): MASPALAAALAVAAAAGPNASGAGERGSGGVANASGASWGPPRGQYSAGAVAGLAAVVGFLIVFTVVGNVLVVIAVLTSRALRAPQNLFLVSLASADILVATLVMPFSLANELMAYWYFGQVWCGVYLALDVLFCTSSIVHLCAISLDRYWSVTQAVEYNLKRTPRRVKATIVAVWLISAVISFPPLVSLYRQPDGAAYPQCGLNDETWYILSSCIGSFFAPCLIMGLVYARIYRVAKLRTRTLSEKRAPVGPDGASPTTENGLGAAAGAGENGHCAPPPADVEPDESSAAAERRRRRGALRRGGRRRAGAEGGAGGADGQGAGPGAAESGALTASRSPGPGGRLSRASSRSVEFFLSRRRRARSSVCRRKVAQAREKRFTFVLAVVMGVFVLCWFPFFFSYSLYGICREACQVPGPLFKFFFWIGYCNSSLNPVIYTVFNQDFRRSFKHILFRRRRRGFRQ
Description: Saturation binding assay of the radioligand. To be noted: read-out: KD α2C-AR. In outline: (§1)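 Saturation binding used membranes from COS-7 cells transiently expressing each human α2-AR subtype. Membranes were incubated 1 h at room temperature with 0.1–10 nM [125I]-PIC in 50 mM Tris-HCl/120 mM sucrose. […] Reactions were stopped with PBS and filtered through GF/B. Radioactivity was counted and KD came from nonlinear regression.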

In assay [2] the target is T2, α2A-AR (Homo sapiens, UniProt P08913).
T2 sequence (P08913 1-465): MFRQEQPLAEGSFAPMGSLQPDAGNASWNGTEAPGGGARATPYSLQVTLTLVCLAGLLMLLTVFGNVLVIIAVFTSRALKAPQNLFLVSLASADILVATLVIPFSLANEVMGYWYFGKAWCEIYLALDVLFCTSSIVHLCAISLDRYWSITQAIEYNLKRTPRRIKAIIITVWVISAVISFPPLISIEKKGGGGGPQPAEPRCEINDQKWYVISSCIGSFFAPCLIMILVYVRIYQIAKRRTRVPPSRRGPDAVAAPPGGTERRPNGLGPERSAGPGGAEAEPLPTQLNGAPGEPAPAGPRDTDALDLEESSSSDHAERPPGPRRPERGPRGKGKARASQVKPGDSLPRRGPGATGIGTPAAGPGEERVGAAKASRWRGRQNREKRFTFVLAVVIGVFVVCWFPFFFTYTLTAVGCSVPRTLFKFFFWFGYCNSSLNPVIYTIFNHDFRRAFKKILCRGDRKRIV
Briefly: Saturation binding assay of the radioligand. The note with it: read-out: KD α2A-AR. In a few lines: as §1

The subject of assay [3] is CHO cells. The note with it: cited from earlier work.
The target of assay [4] is T2, α2A-AR. Briefly: cAMP-Glo assay, forskolin induced cAMP accumulation in transfected COS-7 cells. Format: cell-based. Background: Changes in cAMP serve as a functional read-out for many G protein-coupled receptors.

Turning to `Clc1cc(I)cc(Cl)c1NC1=NCCN1` [[^125I]-PIC, [^125I]-paraiodoclonidine], the values for the Kd in assay [1] and in assay [2] were 802 ± 53 pM and 209 ± 60 pM, respectively.

With `CNC[C@H](O)c1ccc(O)c(O)c1` [epinephrine], the “effect on cAMP production” value is listed as “increase” in assay [3] (from 10^−7 to 10^−6 M) and “inhibition” in assay [3] (from 10^−9 to 10^−8 M).

`NC[C@H](O)c1ccc(O)c(O)c1` [norepinephrine]: the “effect on cAMP production” value in assay [4] (higher concentrations (10^−3-10^−7M)) is “stimulated the expression of cAMP”; in assay [4] (lower concentrations (10^−10-10^−8M)), “inhibited the production of cAMP”.

For the compound `Cc1ccc(N(CC2=NCCN2)c2cccc(O)c2)cc1` [phentolamine], the “effect on the production of cAMP, compound alone” value in assay [4] (forskolin, no norepinephrine) was “did not have any effect”.

What is called Kd is a measure of binding affinity in units of concentration.
